Source: ChEMBL document CHEMBL3286159, “Design, synthesis and molecular docking of amide and urea derivatives as Escherichia coli PDHc-E1 inhibitors” (Bioorg Med Chem, 2014)

Experiment: Inhibition of purified Escherichia coli PDHc-E1 using sodium pyruvate as substrate assessed as reduction of 2,6-DichloroPhenolindophenol after 3 mins by spectrophotometry
In short: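 E. coli PDHc-E1 expressed as MBP fusion from pMal-C2X in E. coli TB1 (IPTG 0.5 mM, 7 h, 25 °C) and purified by MBP affinity. Mix of 50 mM K3PO4 pH 7.2, 2.0 mM pyruvate, 0.8 mM 2,6-DCPIP, 7.1 µM enzyme and inhibitor preincubated 3 min at 37 °C. ThDP (0–200 µM) added to start. DCPIP reduction read at 600 nm. Initial rates fit to Hill equation for IC50.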

| Structure (SMILES) | IC50 [µM] |
| --- | --- |
| COc1ccc(OCNC(=O)NCc2cnc(C)nc2N)cc1 | 6.3 |
| Cc1ncc(CNC(=O)COc2ccccc2)c(N)n1 | 45.4 |
| Cc1ncc(CNC(=O)COc2ccccc2Cl)c(N)n1 | 16.6 |
| Cc1ncc(CNC(=O)NCOc2ccccc2)c(N)n1 | 12.9 |
| Cc1ncc(CNC(=O)NCOc2ccc(F)cc2)c(N)n1 | 10.3 |
| Cc1ncc(CNC(=O)COc2ccc(Cl)cc2C)c(N)n1 | 21.9 |
| COc1ccc(OCC(=O)NCc2cnc(C)nc2N)cc1 | 16.8 |
| Cc1ncc(CNC(=O)NCOc2ccc(Cl)cc2)c(N)n1 | 3.67 |
| Cc1ncc(CNC(=O)COc2ccc(F)cc2)c(N)n1 | 17.4 |
| Cc1ccc(OCNC(=O)NCc2cnc(C)nc2N)cc1 | 9.23 |
| Cc1ncc(CNC(=O)COc2ccc(Br)cc2)c(N)n1 | 11.1 |
| Cc1ncc(CNC(=O)COc2ccc(F)cc2Cl)c(N)n1 | 7.6 |

Second part, the compound after the results:

| IC50 [µM] | Structure (SMILES) |
| --- | --- |
| 13.4 | Cc1ncc(CNC(=O)COc2ccc(C#N)cc2)c(N)n1 |
| 9.45 | Cc1ncc(CNC(=O)COc2ccc(Cl)cc2Cl)c(N)n1 |
| 60.8 | Cc1ncc(CNC(=O)COc2ccccc2Br)c(N)n1 |
| 4.9 | Cc1ncc(CNC(=O)COc2ccc([N+](=O)[O-])cc2Cl)c(N)n1 |
| 13 | Cc1ncc(CNC(=O)COc2ccc(Cl)cc2)c(N)n1 |
| 3.58 | Cc1ncc(CNC(=O)COc2ccc([N+](=O)[O-])cc2)c(N)n1 |
| 21.6 | Cc1ccc(OCC(=O)NCc2cnc(C)nc2N)cc1 |
